Measurements as given in paper PMC6796888 (ACS Omega, 2019).
In brackets after ≈: the same amount, converted by molar mass.

Key:
E. faecalis MTCC 439 [1] = assay: In vitro screening, % growth inhibition at 250 μg/mL; format: cell-based, Enterococcus faecalis
In short: (§1)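 Test compounds dissolved in DMSO and diluted in test medium. Mid-log cultures diluted in nutrient broth to McFarland standard and treated with 250 μg/mL in 96-well plates, 37 °C, 160 rpm, 24 h. Growth read as OD at 580 nm; % inhibition calculated from absorbance against untreated growth. Run twice on different occasions.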

S. typhimurium MTCC 3224 [2] = assay: as above; format: cell-based, Salmonella typhimurium; details: 24 h
In short: as §1

P. auroginosa MTCC 2453 [3] = assay: as above; format: cell-based, Pseudomonas auroginosa
In short: as §1

S. pneumoniae MTCC 655 [4] = assay: as above; format: cell-based, Streptococcus pneumoniae
In short: as §1

E. coli ATCC 25922 [5] = assay: as above; format: cell-based, Escherichia coli
In short: as §1

E. faecalis MTCC 439 [6] = assay: MIC by broth microdilution; format: cell-based; details: Enterococcus faecalis, MTCC439
S. typhimurium MTCC 3224 [7] = assay: MIC by broth microdilution; format: cell-based; details: Salmonella enterica, MTCC3224|TYPHIMURIUM
P. auroginosa MTCC 2453 [8] = assay: MIC by broth microdilution; format: cell-based, Pseudomonas auroginosa; details: Pseudomonas, MTCC2453
S. pneumoniae MTCC 655 [9] = assay: MIC by broth microdilution; format: cell-based; details: Streptococcus pneumoniae, MTCC655
E. coli ATCC 25922 [10] = assay: MIC by broth microdilution; format: cell-based; details: Escherichia coli, ATCC25922
Hemolytic assay = format: cell-based; details: human, human red blood cells (erythrocytes/PBS suspension)
In short: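 Human blood from a healthy donor was collected in EDTA and spun at 2000 rpm for 10 min at room temperature. Erythrocytes were PBS-washed, made into a 10% (v/v) suspension and diluted 1:10. Test compound (400–3.125 μg/mL in PBS) mixed with an equal volume of this suspension, 1 h at 37 °C, then spun.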

E. coli ATCC 25922 [11] = assay: Disk diffusion assay; format: cell-based, Escherichia coli
S. pneumoniae MTCC 655 [12] = assay: Disk diffusion assay; format: cell-based, Streptococcus pneumoniae
S. pneumoniae MTCC 655 [13] = assay: Spot assay; format: cell-based, Streptococcus pneumoniae; details: 2MIC, 6 h exposure
In short: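 Mid-log S. pneumoniae MTCC 655 harvested and diluted in sterile PBS to McFarland standard. 2 mL suspension exposed to test compound at 2MIC, MIC or 0.5MIC, 37 °C, 160 rpm, 6 h. 2 μL spots put on nutrient agar, 37 °C for 24 h, growth scored +/−. Ciprofloxacin-treated positive and untreated negative controls. Triplicate, three occasions.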

E. coli [14] = assay: Growth kinetic studies; format: cell-based, Escherichia coli; details: 2MIC and MIC
S. pneumoniae [15] = assay: Growth kinetic studies; format: cell-based, Streptococcus pneumoniae; details: 2MIC and MIC
E. coli [16] = assay: Time–kill curve assay; format: cell-based, Escherichia coli
In short: (§2)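 Nutrient broth inoculated with about 2 × 10^6 cells of fresh culture, two-fold diluted and exposed to test compound at MIC or 2MIC; untreated control included. Incubation at 37 °C, 160 rpm. At 0, 2, 4, 8 and 24 h, 100 μL was diluted in sterile saline, 50 μL plated on nutrient agar and colonies counted after 24 h at 37 °C. Duplicate; mean log10 CFU/mL plotted against time.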

S. pneumoniae [17] = assay: Time–kill curve assay; format: cell-based, Streptococcus pneumoniae; details: up to 24 h
In short: as §2

P. aeruginosa = assay: Synergistic assay with ciprofloxacin; format: cell-based
S. typhimurium = assay: Synergistic assay with ciprofloxacin; format: cell-based, Salmonella typhimurium
E. faecalis = assay: Synergistic assay with ciprofloxacin; format: cell-based, Enterococcus faecalis
S. pneumoniae [18] = assay: Synergistic assay with ciprofloxacin; format: cell-based, Streptococcus pneumoniae
E. coli [19] = assay: Synergistic assay with ciprofloxacin; format: cell-based, Escherichia coli
E. coli cells = assay: Confocal laser microscopy with DAPI staining; format: cell-based, Escherichia coli; details: MIC of 4l for 3 h
E. coli biofilm [20] = assay: Biofilm assessment by XTT assay; format: cell-based, Escherichia coli; details: for reduction in absorbance (biofilm, XTT): 24 h
In short: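 Biofilms grown from 100 μL standardized cell suspension in nutrient broth with 0.5% extra glucose, 37 °C, 24 h, static. […] Washed again, XTT salt added for 90 min at 37 °C in the dark, A490 read. % inhibition taken from dose–response curves.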

S. pneumoniae biofilm = assay: Biofilm assessment by XTT assay; format: cell-based, Streptococcus pneumoniae
E. coli biofilm [21] = assay: Biofilm formation assessment by SEM; format: cell-based, Escherichia coli; details: 24 h
In short: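 Sterile glass pieces (10 mm2) placed in nutrient broth with 0.5% extra glucose and inoculated with fresh E. coli primary culture. […] Glass washed with PBS and fixed overnight in 2.5% glutaraldehyde/2% paraformaldehyde in 0.1 M phosphate buffer pH 7.4. Washed, dried, imaged by SEM; untreated control included.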

[22] = P. aeruginosa, 4l combined with CIP
[23] = S. typhimurium, 4l combined with CIP
[24] = E. faecalis, 4l combined with CIP
[25] = S. pneumoniae, 4l combined with CIP

In the case of `CNC1=C([N+](=O)[O-])C2(C(=O)Nc3ccccc32)C2=C(O1)C(=O)c1ccccc1C2=O` (stereo not drawn) [Compound 4l], the “% inhibition at 250 μg/mL” value (E. faecalis MTCC 439 [1]; E. faecalis MTCC 439, 250 μg/mL, 24 h) is reported as “complete inhibition”, the inhibition at 250 µg/mL (E. faecalis MTCC 439 [1]; Enterococcus faecalis, MTCC439, 24 h, read-out: % inhibition at 250 μg/mL) is reported as 100% and the “% inhibition at 250 μg/mL” value (S. typhimurium MTCC 3224 [2]) is reported as “complete inhibition”. The “% inhibition at 250 μg/mL” value (P. auroginosa MTCC 2453 [3]; P. auroginosa MTCC 2453, 250 μg/mL, 24 h) was “complete inhibition”, the inhibition at 250 µg/mL (P. auroginosa MTCC 2453 [3]; Pseudomonas, MTCC2453, 24 h, read-out: % inhibition at 250 μg/mL) was 100% and the “% inhibition at 250 μg/mL” value (S. pneumoniae MTCC 655 [4]; S. pneumoniae MTCC 655, 250 μg/mL, 24 h) was “complete inhibition”. The inhibition at 250 µg/mL (S. pneumoniae MTCC 655 [4]; Streptococcus pneumoniae, MTCC655, 24 h, read-out: % inhibition at 250 μg/mL) was 100%, the “% inhibition at 250 μg/mL” value (E. coli ATCC 25922 [5]; E. coli ATCC 25922, 250 μg/mL, 24 h) was “complete inhibition” and the inhibition at 250 µg/mL (E. coli ATCC 25922 [5]; Escherichia coli, ATCC25922, 24 h, read-out: % inhibition at 250 μg/mL) was 100%. It also gave an MIC (E. faecalis MTCC 439 [6]) of 250 µg/mL (≈ 620 µM), an MIC (S. typhimurium MTCC 3224 [7]) of 250 µg/mL (≈ 620 µM) and an MIC (P. auroginosa MTCC 2453 [8]) of 125 µg/mL (≈ 310 µM). For the same compound, the MIC (S. pneumoniae MTCC 655 [9]) was 125 µg/mL (≈ 310 µM), the MIC (E. coli ATCC 25922 [10]) was 125 µg/mL (≈ 310 µM) and the hemolysis at 1 h, 100 μg/mL (Hemolytic assay) was 13%. For the same compound, the hemolysis at 1 h, 200 μg/mL (Hemolytic assay) was 20%, the hemolysis at 1 h, 400 μg/mL (Hemolytic assay) was 32% and the “additional opaque zone of inhibition” value (E. coli ATCC 25922 [11]; 2MIC, MIC and 0.5MIC disks) was 3 ± 1 mm. The “clear zone of inhibition” value (E. coli ATCC 25922 [11]; disk with 0.5MIC (62.5 μg/mL)) was 14 mm, the “clear zone of inhibition” value (E. coli ATCC 25922 [11]; disk with 2MIC (250 μg/mL)) was 18 mm and the “clear zone of inhibition” value (E. coli ATCC 25922 [11]; disk with MIC (125 μg/mL)) was 17 mm. For the same compound, the “additional opaque zone of inhibition” value (S. pneumoniae MTCC 655 [12]; 2MIC, MIC and 0.5MIC disks) was 3 ± 1 mm, the “clear zone of inhibition” value (S. pneumoniae MTCC 655 [12]; disk with 0.5MIC (62.5 μg/mL)) was 14 mm and the “clear zone of inhibition” value (S. pneumoniae MTCC 655 [12]; disk with 2MIC (250 μg/mL)) was 17 mm. For the same compound, the “clear zone of inhibition” value (S. pneumoniae MTCC 655 [12]; disk with MIC (125 μg/mL)) was 15 mm, the “growth in spot assay (in words)” value (S. pneumoniae MTCC 655 [13]) was “no S. pneumoniae growth” and the “continuous lag phase (no substantial growth)” value (E. coli [14]) was 24 h. For the same compound, the “continuous lag phase (no substantial growth)” value (S. pneumoniae [15]) was 24 h, the “killing activity (time–kill)” value (E. coli [16]; 2MIC, after 24 h) was “complete eradication” and the “killing activity (time–kill)” value (E. coli [16]; MIC, up to 24 h) was “significant decrease in log10 CFU/mL”. The “killing activity (time–kill)” value (S. pneumoniae [17]; 2MIC) was “almost completely killed bacterial cells”, the “killing activity (time–kill)” value (S. pneumoniae [17]; MIC) was “significant decrease in log10 CFU/mL” and the FICI (P. aeruginosa; [22]) was 1.06. The MIC in combination (P. aeruginosa; [22]) was 15.63 µg/mL, the mode of interaction (P. aeruginosa; [22]) was “indifferent (An FIC index result of >0.5 but <4 was considered indifferent)” and the MIC (P. aeruginosa; Pseudomonas aeruginosa, read-out: MIC alone) was 250 µg/mL. The FICI (S. typhimurium; [23]) was 1.01, the MIC in combination (S. typhimurium; [23]) was 3.90 µg/mL and the mode of interaction (S. typhimurium; [23]) was “indifferent (An FIC index result of >0.5 but <4 was considered indifferent)”. The MIC (S. typhimurium; Salmonella enterica, TYPHIMURIUM, read-out: MIC alone) was 250 µg/mL, the FICI (E. faecalis; [24]) was 0.27 and the MIC in combination (E. faecalis; [24]) was 3.90 µg/mL. For the same compound, the mode of interaction (E. faecalis; [24]) was “synergistic (Synergy and antagonism were defined by FIC indices of <0.5 and >4, respectively)”, the MIC (E. faecalis; Enterococcus faecalis, read-out: MIC alone) was 250 µg/mL and the FICI (S. pneumoniae [18]; [25]) was 0.29. The MIC in combination (S. pneumoniae [18]; [25]) was 3.90 µg/mL, the mode of interaction (S. pneumoniae [18]; [25]) was “synergistic (Synergy and antagonism were defined by FIC indices of <0.5 and >4, respectively)” and the MIC (S. pneumoniae [18]; Streptococcus pneumoniae, read-out: MIC alone) was 125 µg/mL. The FICI (E. coli [19]; E. coli, 4l combined with CIP) was 0.53, the MIC in combination (E. coli [19]; E. coli, 4l combined with CIP) was 3.90 µg/mL and the MIC (E. coli [19]; Escherichia coli, read-out: MIC alone) was 125 µg/mL. The “effect on E. coli cells under confocal microscopy (DAPI)” value (E. coli cells) was “reduction in the number of living cells”, the “reduction in absorbance (biofilm, XTT)” value (E. coli biofilm [20]; 2MIC (by order)) was 80% and the “reduction in absorbance (biofilm, XTT)” value (E. coli biofilm [20]; 4MIC (first of 4MIC, 2MIC, MIC by order)) was 97%. For the same compound, the “reduction in absorbance (biofilm, XTT)” value (E. coli biofilm [20]; MIC (by order)) was 77%, the “effect on biofilm formation (XTT)” value (E. coli biofilm [20]; sub-MIC: MIC/2, MIC/4, MIC/8) was “significant reduction in biofilm formation” and the “effect on biofilm formation (XTT)” value (S. pneumoniae biofilm; even at MIC, 24 h) was “almost completely disrupted biofilm formation”. The “effect on biofilm formation (XTT)” value (S. pneumoniae biofilm; sub-MIC: MIC/2, MIC/4, MIC/8) was “significant reduction in biofilm formation”, the “biofilm appearance under SEM” value (E. coli biofilm [21]; 2MIC) was “very few scattered bacterial cells” and the “biofilm appearance under SEM” value (E. coli biofilm [21]; MIC) was “significant damage in biofilm formation”.
